Experiments:
HCT-116 = assay: Growth inhibition against human HCT-116 cells assessed as total growth inhibitory concentration incubated for 48 hrs by sulforhodamine B assay; format: functional
Albumin = Albumin (Bos taurus, UniProt P02769); assay: Binding affinity to bovine serum albumin assessed as fluorescence quenching by fluorescence spectroscopic method relative to control; conditions: cattle
T47D [1] = assay: Antiproliferative activity against human T47D cells assessed as cell growth at 0.0001 M incubated for 48 hrs by SRB assay relative to control; format: functional; conditions: read-out: Activity
HOP-62 [2] = assay: Growth inhibition against human HOP-62 cells incubated for 48 hrs by sulforhodamine B assay; format: functional
SF-295 = assay: Growth inhibition against human SF-295 cells assessed as total growth inhibitory concentration incubated for 48 hrs by sulforhodamine B assay; format: functional
HCT-15 = assay: Antiproliferative activity against human HCT-15 cells assessed as cell growth at 0.000001 M incubated for 48 hrs by SRB assay relative to control; format: functional; conditions: read-out: Activity
Procedure, shortened: (§1)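 NCI-60 five-dose screen (10^-4 to 10^-8 M). Cells grown in RPMI 1640 with 5% FBS and 2 mM L-glutamine, plated at 5,000-40,000 cells/well and preincubated 24 h. Drug given from DMSO stock, then 48 h at 37 °C, 5% CO2. For adherent lines, cells fixed with cold TCA, SRB-stained and read at 515 nm. Percent growth taken against time-zero and untreated control.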

MDA-MB-435 = assay: Antiproliferative activity against human MDA-MB-435 cells assessed as cell growth at 0.0001 M incubated for 48 hrs by SRB assay relative to control; format: functional; conditions: read-out: Activity
HOP-62 [3] = assay: Antiproliferative activity against human HOP-62 cells assessed as cell growth at 0.000001 M incubated for 48 hrs by SRB assay relative to control; format: functional; conditions: read-out: Activity; procedure, shortened: as §1
NCI/ADR-RES = assay: Growth inhibition against human NCI/ADR-RES cells assessed as total growth inhibitory concentration incubated for 48 hrs by sulforhodamine B assay; format: functional
MOLT-4 [4] = assay: Antiproliferative activity against human MOLT-4 cells assessed as cell growth at 0.0001 M incubated for 48 hrs by SRB assay relative to control; format: functional; conditions: read-out: Activity
ACHN = assay: Antiproliferative activity against human ACHN cells assessed as cell growth at 0.0001 M incubated for 48 hrs by SRB assay relative to control; format: functional; conditions: read-out: Activity
Procedure, shortened: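 NCI-60 five-dose screen over 10^-4–10^-8 M (10-fold dilutions). Cells grown in RPMI 1640 with 5% FBS and 2 mM L-glutamine, seeded at 5,000–40,000 cells/well and preincubated 24 h. Drug from DMSO stock, 48 h at 37 °C, 5% CO2. Adherent cells TCA-fixed and stained with 0.4% SRB; A515 read. Percent growth = (Ti−Tz)/(C−Tz)×100, or (Ti−Tz)/Tz×100 when Ti<Tz.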

RPMI-8226 = assay: Antiproliferative activity against human RPMI-8226 cells assessed as cell growth at 0.000001 M incubated for 48 hrs by SRB assay relative to control; format: functional; conditions: read-out: Activity
NCI-H522 = assay: Antiproliferative activity against human NCI-H522 cells assessed as cell growth at 0.0001 M incubated for 48 hrs by SRB assay relative to control; format: functional; conditions: read-out: Activity
OVCAR-5 = assay: Growth inhibition against human OVCAR-5 cells assessed as total growth inhibitory concentration incubated for 48 hrs by sulforhodamine B assay; format: functional
Calf thymus DNA [5] = assay: Binding affinity to calf thymus DNA assessed as gibbs free energy change at temperature of 308 K by Van't Hoff plot analysis; format: nucleic-acid assay; conditions: Bos taurus
Calf thymus DNA [6] = assay: Binding affinity to calf thymus DNA assessed as change in enthalpy at temperature of 298 K by Van't Hoff plot analysis; format: nucleic-acid assay; conditions: Bos taurus
Calf thymus DNA [7] = assay: Binding affinity to calf thymus DNA assessed as change in entropy at temperature of 298 K by Van't Hoff plot analysis; format: nucleic-acid assay; conditions: Bos taurus
Calf thymus DNA [8] = assay: Binding affinity to calf thymus DNA assessed as fluorescence quenching intensity at 5 uM at temperature of 318 K by fluorescence spectroscopic method relative to control; format: nucleic-acid assay; conditions: Bos taurus
T47D [9] = assay: Growth inhibition against human T47D cells assessed as total growth inhibitory concentration incubated for 48 hrs by sulforhodamine B assay; format: functional
SW-620 = assay: Antiproliferative activity against human SW620 cells assessed as cell growth at 0.00001 M incubated for 48 hrs by SRB assay relative to control; format: functional; conditions: read-out: Activity
UACC-62 = assay: Growth inhibition against human UACC-62 cells assessed as total growth inhibitory concentration incubated for 48 hrs by sulforhodamine B assay; format: functional
U-251 = assay: Antiproliferative activity against human U-251 cells assessed as cell growth at 0.0001 M incubated for 48 hrs by SRB assay relative to control; format: functional; conditions: read-out: Activity
NCI-H226 = assay: Growth inhibition against human NCI-H226 cells assessed as total growth inhibitory concentration incubated for 48 hrs by sulforhodamine B assay; format: functional
Calf thymus DNA [10] = assay: Binding affinity to calf thymus DNA assessed as binding constant at temperature of 318 K by Stern-Volmer quenching plot based fluorescence spectroscopic method; format: nucleic-acid assay; conditions: Bos taurus
Calf thymus DNA [11] = assay: Binding affinity to calf thymus DNA assessed as DNA intercalation by measuring Stem-Volmer quenching constant at temperature of 308 K by fluorescence spectroscopic method; format: nucleic-acid assay; conditions: Bos taurus
SNB-75 = assay: Antiproliferative activity against human SNB-75 cells assessed as cell growth inhibition by measuring lethal concentration incubated for 48 hrs by sulforhodamine B assay; format: functional; conditions: read-out: LC50 (the source's name)
Procedure, shortened: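 NCI-60 five-dose screen (10^-4 to 10^-8 M, 10-fold dilutions; DMSO stocks). Cells in RPMI 1640 with 5% FBS and 2 mM L-glutamine, preincubated 24 h, then exposed 48 h at 37 °C, 5% CO2. Fixed with cold TCA, stained with 0.4% SRB, absorbance read at 515 nm. Time-zero plates used as reference. LC50 taken from [(Ti-Tz)/Tz]×100 […].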

K562 [12] = assay: Antiproliferative activity against human K562 cells assessed as cell growth at 0.000001 M incubated for 48 hrs by SRB assay relative to control; format: functional; conditions: read-out: Activity
Calf thymus DNA [13] = assay: Binding affinity to calf thymus DNA assessed as DNA intercalation by measuring Stem-Volmer quenching constant at temperature of 318 K by fluorescence spectroscopic method; format: nucleic-acid assay; conditions: Bos taurus
LOX IMVI = assay: Antiproliferative activity against human LOX IMVI cells assessed as cell growth inhibition by measuring lethal concentration incubated for 48 hrs by sulforhodamine B assay; format: functional; conditions: read-out: LC50 (the source's name)
Calf thymus DNA [14] = assay: Binding affinity to calf thymus DNA assessed as gibbs free energy change at temperature of 298 K by Van't Hoff plot analysis; format: nucleic-acid assay; conditions: Bos taurus
SK-MEL-5 = assay: Antiproliferative activity against human SK-MEL-5 cells assessed as cell growth inhibition by measuring lethal concentration incubated for 48 hrs by sulforhodamine B assay; format: functional; conditions: read-out: LC50 (the source's name)
Calf thymus DNA [15] = assay: Binding affinity to calf thymus DNA assessed as gibbs free energy change at temperature of 318 K by Van't Hoff plot analysis; format: nucleic-acid assay; conditions: Bos taurus
MOLT-4 [16] = assay: Antiproliferative activity against human MOLT-4 cells assessed as cell growth at 0.00001 M incubated for 48 hrs by SRB assay relative to control; format: functional; conditions: read-out: Activity
K562 [17] = assay: Growth inhibition against human K562 cells incubated for 48 hrs by sulforhodamine B assay; format: functional

Sequence of Albumin (P02769 whole entry): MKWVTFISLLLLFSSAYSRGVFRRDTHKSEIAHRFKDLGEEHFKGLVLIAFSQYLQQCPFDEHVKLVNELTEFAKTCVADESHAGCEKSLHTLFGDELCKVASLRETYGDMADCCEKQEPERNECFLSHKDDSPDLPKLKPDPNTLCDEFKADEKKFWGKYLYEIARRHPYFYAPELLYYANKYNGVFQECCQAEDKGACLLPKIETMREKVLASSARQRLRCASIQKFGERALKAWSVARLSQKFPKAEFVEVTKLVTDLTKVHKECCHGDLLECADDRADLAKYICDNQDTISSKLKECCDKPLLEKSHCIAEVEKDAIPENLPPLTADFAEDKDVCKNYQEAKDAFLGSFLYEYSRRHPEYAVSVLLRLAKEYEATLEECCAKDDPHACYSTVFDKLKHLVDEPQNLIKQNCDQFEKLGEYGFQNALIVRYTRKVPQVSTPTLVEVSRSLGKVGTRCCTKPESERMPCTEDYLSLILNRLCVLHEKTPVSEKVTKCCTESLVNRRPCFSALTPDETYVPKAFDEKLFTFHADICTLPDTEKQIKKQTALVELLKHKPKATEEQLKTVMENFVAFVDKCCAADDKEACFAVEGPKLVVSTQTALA

SMILES: c1ccc(Cn2cnc3ccc(-c4nc(-c5ccc6c(c5)ncn6C5CCCCC5)cn5ccnc45)cc32)cc1
- TGI (HCT-116): 2.63 µM
- Activity (Albumin): 75%
- growth at 100 µM (T47D [1]): 9%
- GI50 (HOP-62 [2]): 2.13 µM
- TGI (SF-295): 2.98 µM
- growth at 1 µM (HCT-15): 65%
- growth at 100 µM (MDA-MB-435): 2%
- growth at 1 µM (HOP-62 [3]): 82%
- TGI (NCI/ADR-RES): 5.43 µM
- growth at 100 µM (MOLT-4 [4]): 4%
- growth at 100 µM (ACHN): 23%
- growth at 1 µM (RPMI-8226): 55%
- growth at 100 µM (NCI-H522): -42%

SMILES: COc1ccc(-c2cn3ccnc3c(-c3ccc4ncn(C5CCCCC5)c4c3)n2)cc1
- TGI (OVCAR-5): > 100 µM
- TGI (HCT-116): 4.06 µM
- deltaG (Calf thymus DNA [5]): -5.85 kcal/mol
- deltaH (Calf thymus DNA [6]): -69.3 kcal/mol
- deltaS (Calf thymus DNA [7]): -206 cal/mol/K
- Activity (Calf thymus DNA [8]): 60%
- growth at 100 µM (T47D [1]): -21%
- TGI (T47D [9]): 4.5 µM
- growth at 10 µM (SW-620): 29%
- TGI (UACC-62): > 100 µM
- GI50 (HOP-62 [2]): 1.09 µM
- growth at 100 µM (U-251): 6%
- TGI (NCI-H226): > 100 µM
- Kb (Calf thymus DNA [10]): 0.02 10^4/M
- growth at 1 µM (HCT-15): 42%
- growth at 100 µM (MDA-MB-435): 11%
- growth at 1 µM (HOP-62 [3]): 52%
- KSV (Calf thymus DNA [11]): 1.68 10^4/M
- CC50 (SNB-75): > 100 µM
- growth at 1 µM (K562 [12]): 25%
- KSV (Calf thymus DNA [13]): 0.73 10^4/M
- CC50 (LOX IMVI): > 100 µM
- deltaG (Calf thymus DNA [14]): -7.91 kcal/mol
- CC50 (SK-MEL-5): > 100 µM
- growth at 100 µM (MOLT-4 [4]): 22%
- deltaG (Calf thymus DNA [15]): -3.79 kcal/mol
- growth at 10 µM (MOLT-4 [16]): 13%
- growth at 100 µM (ACHN): 23%
- GI50 (K562 [17]): 0.422 µM
- growth at 1 µM (RPMI-8226): 86%

— ChEMBL document CHEMBL5247578, “Effective synthesis of benzimidazoles-imidazo[1,2-a]pyrazine conjugates: A comparative study of mono-and bis-benzimidazoles for antitumor activity” (Eur J Med Chem, 2019)
